Results: ChEMBL document CHEMBL1275307, “Design, synthesis and biological evaluation of 1,3,4-oxadiazole derivatives” (2010)

Tested on: Staphylococcus epidermidis
Assay: Antimicrobial activity against Staphylococcus epidermidis ATCC 12228 after 24 hrs by disk diffusion method
Assay type: functional
Summary of the method: (§1)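 Paper discs (6.25 mm diameter; Whatman no.1, dry-heat sterilized 140 °C, 1 h) soaked in test compound at a known concentration, placed on nutrient agar seeded with organism; solvent and growth controls plus ciprofloxacin standard included. Plates inverted, incubated 24 h at 37 °C; inhibition zone diameters measured and compared with controls.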

Row | SMILES | inhibition zone (IZ)
1 | S=c1[nH]nc(-c2ccccc2)o1 | 18 mm
2 | CC(=O)Oc1ccccc1-c1nnc(S)o1 | 26 mm
3 | Cc1ccc(-c2nnc(S)o2)cc1 | 16 mm
4 | Sc1nnc(-c2cccnc2)o1 | 26 mm
5 | Cc1ccc(-c2nnc(-c3ccccc3O)o2)cc1 | 22 mm
6 | Cc1ccccc1-c1nnc(-c2ccccc2O)o1 | 24 mm
7 | Oc1ccccc1-c1nnc(-c2ccccc2)o1 | 18 mm
8 | c1ccc(-c2nnc(-c3cccnc3)o2)cc1 | 25 mm
9 | Oc1ccccc1-c1nnc(Cc2ccc3ccccc3c2)o1 | 25 mm
10 | Oc1ccccc1-c1nnc(S)o1 | 22 mm
11 | O=C(O)c1cn(C2CC2)c2cc(N3CCNCC3)c(F)cc2c1=O [CIPROFLOXACIN] | 30 mm

Tested on: Staphylococcus aureus
Assay: Antimicrobial activity against Staphylococcus aureus ATCC 25923 after 24 hrs by disk diffusion method
Assay type: functional
Summary of the method: as §1

Row | SMILES | inhibition zone (IZ)
12 | S=c1[nH]nc(-c2ccccc2)o1 | 22 mm
13 | CC(=O)Oc1ccccc1-c1nnc(S)o1 | 24 mm
14 | Cc1ccc(-c2nnc(S)o2)cc1 | 20 mm
15 | Sc1nnc(-c2cccnc2)o1 | 25 mm
16 | Cc1ccc(-c2nnc(-c3ccccc3O)o2)cc1 | 20 mm
17 | Cc1ccccc1-c1nnc(-c2ccccc2O)o1 | 23 mm
18 | Oc1ccccc1-c1nnc(-c2ccccc2)o1 | 21 mm
19 | c1ccc(-c2nnc(-c3cccnc3)o2)cc1 | 24 mm
20 | Oc1ccccc1-c1nnc(Cc2ccc3ccccc3c2)o1 | 23 mm
21 | Oc1ccccc1-c1nnc(S)o1 | 24 mm
22 | O=C(O)c1cn(C2CC2)c2cc(N3CCNCC3)c(F)cc2c1=O [CIPROFLOXACIN] | 29 mm

Tested on: Escherichia coli
Assay: Antimicrobial activity against Escherichia coli MTCC 443 after 24 hrs by disk diffusion method
Assay type: functional
Summary of the method: as §1

Row | SMILES | inhibition zone (IZ)
23 | S=c1[nH]nc(-c2ccccc2)o1 | 20 mm
24 | CC(=O)Oc1ccccc1-c1nnc(S)o1 | 25 mm
25 | Cc1ccc(-c2nnc(S)o2)cc1 | 19 mm
26 | Sc1nnc(-c2cccnc2)o1 | 21 mm
27 | Cc1ccc(-c2nnc(-c3ccccc3O)o2)cc1 | 19 mm
28 | Cc1ccccc1-c1nnc(-c2ccccc2O)o1 | 23 mm
29 | Oc1ccccc1-c1nnc(-c2ccccc2)o1 | 19 mm
30 | c1ccc(-c2nnc(-c3cccnc3)o2)cc1 | 24 mm
31 | Oc1ccccc1-c1nnc(Cc2ccc3ccccc3c2)o1 | 21 mm
32 | Oc1ccccc1-c1nnc(S)o1 | 18 mm
